From PubChem BioAssay
Shown are actives, neighbours in structure and some others; about 2.3% of the full set was active somewhere.
TRPC6 act: activators of mouse TRPC6 channel; Q61143; 0.13% of 310,000 active; HEK293-TRPC6 membrane potential dye fluorescence; active compounds read high; B-score at 10 µM;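 active = B-score of the integrated fluorescence ratio above library mean plus 3 SD, and starting fluorescence ratio within library mean plus 5 SD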;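 note: higher score means more depolarization so channel activation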
TRPC6 inh: blocks the mouse TRPC6 cation channel; Q61143; HEK293-TRPC6, membrane potential dye, ACh-evoked depolarization; active compounds read low; B-score at 10 µM; 1.1% of 310,000 active;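 active = B-score under library mean minus 3 SD, initial fluorescence not abnormally high, positive integrated signal ratio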;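 note: B-score derived from integrated fluorescence ratio over the kinetic read; more negative B-score means stronger inhibition of depolarization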
TRPC4 inh: blocks the mouse TRPC4 cation channel. HEK293 TRPC4beta/mu-opioid, DAMGO-evoked Fluo4 calcium flux; active compounds read low. AID 2247. B-score at 10 µM. 0.39% of 300,000 active. Q9QUQ5;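 active = B-score over 3 SD under the library average, no early fluorescence shift, positive overall ratio signal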
Target sequence (Q9QUQ5 whole entry, looked up): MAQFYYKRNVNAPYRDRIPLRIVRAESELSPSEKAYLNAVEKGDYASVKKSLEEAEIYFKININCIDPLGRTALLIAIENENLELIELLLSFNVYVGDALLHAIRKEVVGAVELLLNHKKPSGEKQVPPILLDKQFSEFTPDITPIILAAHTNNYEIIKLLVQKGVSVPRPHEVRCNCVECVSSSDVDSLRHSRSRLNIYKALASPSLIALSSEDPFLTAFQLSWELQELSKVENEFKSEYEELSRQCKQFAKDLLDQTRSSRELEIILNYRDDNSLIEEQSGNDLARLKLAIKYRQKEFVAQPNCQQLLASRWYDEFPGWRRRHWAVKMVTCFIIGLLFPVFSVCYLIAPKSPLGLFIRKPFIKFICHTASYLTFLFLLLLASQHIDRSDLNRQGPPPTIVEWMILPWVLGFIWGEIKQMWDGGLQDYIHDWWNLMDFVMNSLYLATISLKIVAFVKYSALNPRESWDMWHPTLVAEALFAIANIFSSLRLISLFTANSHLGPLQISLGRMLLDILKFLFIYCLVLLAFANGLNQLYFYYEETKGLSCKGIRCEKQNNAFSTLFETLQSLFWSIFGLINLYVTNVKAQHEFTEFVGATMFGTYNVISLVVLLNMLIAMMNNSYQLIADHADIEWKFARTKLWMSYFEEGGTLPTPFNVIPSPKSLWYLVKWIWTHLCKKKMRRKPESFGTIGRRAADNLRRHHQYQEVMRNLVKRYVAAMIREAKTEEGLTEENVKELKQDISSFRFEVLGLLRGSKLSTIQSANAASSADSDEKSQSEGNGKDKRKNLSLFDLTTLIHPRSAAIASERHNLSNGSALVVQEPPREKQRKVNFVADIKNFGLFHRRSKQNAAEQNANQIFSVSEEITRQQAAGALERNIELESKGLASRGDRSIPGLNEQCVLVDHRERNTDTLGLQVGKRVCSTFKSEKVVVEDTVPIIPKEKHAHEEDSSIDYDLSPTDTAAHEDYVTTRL
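Assay system: HEK293 cells with stable TRPC4beta plus mu-opioid receptor expression; Probe or stimulus: DAMGO in two steps, submaximal then maximal; Dosing: single-point compound dosing; Measured by: Fluo4 calcium-dye fluorescence, kinetic read; Read-out basis: B score from integrated Fluo4 fluorescence ratio.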
TRPC4 agonist: activators of mouse TRPC4 channel | 0.49% of 310,000 active | Q9QUQ5 | HEK293 TRPC4beta/mu-opioid, Fluo4 calcium fluorescence; active compounds read high | AID 2237 | B-score at 10 µM;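 active = B-score above 5 SD of library B-scores, and initial fluorescence ratio not above library mean plus 5 SD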;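 note: positive B-score marks a calcium rise read as TRPC4 activation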
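Technique: kinetic Fluo4 calcium fluorescence; Test system: TRPC4beta and mu-opioid receptor HEK293 stable cells; Measure: B-scored integrated calcium fluorescence ratio; Benchmarks: low control buffer alone, high control maximal DAMGO; Schedule: 45 min room-temperature Fluo4 loading, 110 s read.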
TRPC4 PAM: allosterically enhances the mouse TRPC4 cation channel; Q9QUQ5; HEK293 TRPC4beta/mu-opioid, DAMGO EC20, Fluo-4 Ca2+ flux; active compounds read high; B-score at 10 µM; 0.42% of 310,000 active;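 active = B-score of calcium response area above 5 SD of library B-scores, with initial fluorescence ratio within 5 SD of library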
TRPC4 spec 2: mouse TRPC4 off-target activity of TRPC6 inhibitors, second screen; shares compounds with TRPC6 inh; HEK293 TRPC4/MOR, membrane potential dye fluorescence; channel activated by saturating DAMGO dose; inhibition, % at 10 µM; 42% of 920 active; AID 2776;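 active = compounds whose fluorescence signal differed from control wells by over 3 SD, either direction, in both duplicate plates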
TRPC4 spec: selectivity of TRPC6 inhibitors: effect on mouse TRPC4 | shares compounds with TRPC6 inh | 61% of 920 active | activity change, negative = inhibition, % at 10 µM | HEK293 TRPC4/mu-opioid, membrane potential fluorescence;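 active = rise or fall in signal beyond 3 SD of buffer-only wells in both replicate plates, either sign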;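 note: integrated kinetic ratio of fluorescence range over baseline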
HEK293 MPD ctr 2-1: second counter-screen for TRPC6 inhibitors: parental HEK293 cells | parental HEK293 membrane potential dye fluorescence; maximal acetylcholine challenge after compound addition | shares compounds with TRPC6 inh | 31% of 920 active | signal change vs control, % at 10 µM;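 active = membrane potential signal moving either way by over 3 SD of the maximum-effect control, in both duplicate plates, meaning non-specific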
HEK293 MPD ctr-1: parental HEK293 nonspecific activity of TRPC6 inhibitors; parental HEK293 membrane potential dye fluorescence; AID 2780; shares compounds with TRPC6 inh; membrane potential signal change, % at 10 µM; 60% of 920 active;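 active = membrane potential signal shifting up or down by more than 3 SD of buffer-only wells, on both duplicate plates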
HEK293 MPD ctr-2: parental HEK293 nonspecific activity of TRPC6 modulators; shares compounds with TRPC6 inh; membrane potential dye fluorescence; membrane potential signal change, % at 10 µM; 51% of 2,400 active;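 active = membrane potential signal moves up or down beyond 5 SD from buffer-only wells, on both duplicate plates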
HEK293 MPD ctr 2-2: parental HEK293 nonspecific activity of TRPC6 modulators, second screen | shares compounds with TRPC6 inh | membrane potential dye fluorescence; after compound, maximal acetylcholine stimulation | inhibition, % at 10 µM | 14% of 2,400 active;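 active = membrane potential signal drops by more than 5 SD from the mean control signal, in both duplicate plates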
TRPC4 ctr mod: mouse TRPC4 off-target activity of TRPC6 modulators; shares compounds with TRPC6 inh; HEK293 TRPC4/mu-opioid, membrane potential fluorescence; percent change from control (negative = decrease, positive = increase), % at 10 µM; 69% of 2,400 active; AID 488927;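 active = membrane potential signal moved up or down beyond 5 SD of buffer control wells, in both duplicate plates, actives on both sides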
TRPC4 ctr inh 2: mouse TRPC4 off-target activity of TRPC6 modulators, second screen. shares compounds with TRPC6 inh. HEK293 TRPC4/mu-opioid, membrane potential dye fluorescence; stimulated with maximal-effect DAMGO. inhibition, % at 10 µM. 55% of 2,400 active;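 active = drop in membrane potential signal beyond 5 SD of the control wells in both duplicate plates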;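 note: TRPC4 counter screen for TRPC6 hits run under conditions tuned for TRPC6 not TRPC4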
TRPC6 inh conf: confirmation of mouse TRPC6 inhibitors | HEK293-TRPC6, membrane potential dye, ACh-evoked depolarization | 43% of 3,300 active | inhibition, % at 10 µM | shares compounds with TRPC6 inh;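 active = fluorescence ratio falls more than 5 SD below the full-stimulation control mean, in both duplicate runs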;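 note: integrated fluorescence ratio of peak minus minimum over baseline after agonist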
TRPC6 act conf: confirmation of mouse TRPC6 activators | 11% of 2,800 active | activation, % at 10 µM | AID 488961 | shares compounds with TRPC6 inh | HEK293-TRPC6 membrane potential dye fluorescence, FDSS;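 active = ratio signal rise beyond 5 SD above unstimulated control wells' mean, seen in both duplicate runs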
Large screens that a line does not name were inactive (follow-up assays come after a bar, where shown); ! = a repeat was not active.

COc1cc(/C=C2\SC(=O)N(CCN)C2=O)ccc1OS(=O)(=O)c1cc(C)ccc1C	TRPC6 inh -7.2 | TRPC4 spec 2 inactive | TRPC4 spec inactive | HEK293 MPD ctr 2-1 inactive | HEK293 MPD ctr-1 inactive | TRPC6 inh conf inactive | TRPC6 act conf inactive
COc1cccc2cc(C(=O)NNC(=O)c3ccc(Br)cc3)c(=O)oc12	none
Nc1nc(Nc2ccc(Cl)cc2)nc2ccccc12	TRPC6 inh -12 | HEK293 MPD ctr-2 -163% | HEK293 MPD ctr 2-2 90% | TRPC4 ctr mod -36% | TRPC4 ctr inh 2 88% | TRPC6 inh conf 84% | TRPC6 act conf inactive
O=C(NCc1ccco1)C1CCCN(c2ncnc3c2nc2n3CCCCC2)C1 (stereo not drawn)	none
COc1ccc(NC(=O)CSc2nnc(C3CCCCC3)n2N)c(OC)c1	TRPC6 inh -6.7 | HEK293 MPD ctr-2 inactive | HEK293 MPD ctr 2-2 inactive | TRPC4 ctr mod inactive | TRPC4 ctr inh 2 inactive | TRPC6 inh conf inactive | TRPC6 act conf inactive
CSCC[C@H](NC(=O)N1CCn2c1nc1ccccc12)C(=O)NC1CC1	none
O=c1cc(CN2CCN(c3ccccc3)CC2)nc2scc(-c3ccccc3)n12	none
Cc1ccc(Cl)cc1N1CCN(CC(=O)Nc2ccc(CN3CCCCC3)cc2)CC1	TRPC6 inh -5.54 | HEK293 MPD ctr-2 151.5% | HEK293 MPD ctr 2-2 inactive | TRPC4 ctr mod 19.0% | TRPC4 ctr inh 2 75.5% | TRPC6 inh conf 43.5%
NCCCCCc1nnc(SCc2ccc(Cl)cc2Cl)o1	TRPC6 inh -6.2 | HEK293 MPD ctr-2 inactive | HEK293 MPD ctr 2-2 inactive | TRPC4 ctr mod 14% | TRPC4 ctr inh 2 53% | TRPC6 inh conf inactive
CCOc1ccc(NC(=O)C(CC(=O)O)Cc2ccccc2)cc1 (stereo not drawn)	none
COc1ccc(Cl)cc1NC(=O)CN(C)C(=O)c1cc2ccccc2cc1O	none
O=[N+]([O-])c1cc([N+](=O)[O-])c2c(=Nc3ccccc3)n(-c3ccccc3)n(O)c2c1	TRPC6 inh -7.2 | TRPC4 spec 2 50% | TRPC4 spec -13% | HEK293 MPD ctr 2-1 inactive | HEK293 MPD ctr-1 -184% | TRPC6 inh conf inactive | TRPC6 act conf inactive
CCN1CCC[C@H]1CNC(=O)c1c(O)c(Cl)cc(Cl)c1OC	TRPC6 inh -7.4! | TRPC4 spec 2 inactive | TRPC4 spec inactive | HEK293 MPD ctr 2-1 inactive | HEK293 MPD ctr-1 inactive | TRPC6 inh conf inactive | TRPC6 act conf inactive
